Test results: ChEMBL document CHEMBL1155453, “Spirotetrahydro beta-carbolines (spiroindolones): a new class of potent and orally efficacious compounds for the treatment of malaria” (J Med Chem, 2010); call rule not given here
≈ marks a conversion by molar mass, not a printed value.

Key:
Cytochrome P450 2C9 = Cytochrome P450 2C9 (Homo sapiens, UniProt P11712); assay: Inhibition of CYP2C9 in human liver microsome by LC-MS/MS analysis; type: ADME, microsomes
Cytochrome P450 3A4 = Cytochrome P450 3A4 (Homo sapiens, UniProt P08684); assay: Inhibition of CYP3A4 in human liver microsome by LC-MS/MS analysis; type: ADME, microsomes
Plasmodium falciparum [1] = assay: Antimalarial activity against drug-sensitive Plasmodium falciparum NF54 infected in human erythrocytes after 48 hrs by [3H]hypoxanthine assay; type: functional, organism-based
Cytochrome P450 2D6 = Cytochrome P450 2D6 (Homo sapiens, UniProt P10635); assay: Inhibition of CYP2D6 in human liver microsome by LC-MS/MS analysis; type: ADME, microsomes
Plasmodium falciparum [2] = assay: Antimalarial activity against chloroquine-resistant Plasmodium falciparum K1 infected in human erythrocytes after 48 hrs by [3H]hypoxanthine assay; type: functional, organism-based
[3] = Clearance in mouse at 5 mg/kg, iv; type: ADME, organism-based; set-up: dose 5 mg/kg, route intravenous; settings: in vivo
[4] = Volume of distribution at steady state in mouse at 5 mg/kg, iv; settings: in vivo, read-out: Vdss
[5] = Half life in mouse at 25 mg/kg, po; type: ADME, organism-based; set-up: dose 25 mg/kg, route oral; settings: in vivo
Method in brief: (§1)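 Mouse pharmacokinetics. Plasma drug concentration was followed over time. Derived values: Cmax, Tmax, AUC extrapolated to infinity, terminal half-life, and oral bioavailability (F) from the oral and iv exposures.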

[6] = Half life in mouse at 5 mg/kg, iv; settings: in vivo
Mus musculus = assay: Oral bioavailability in mouse at 25 mg/kg; type: ADME, organism-based; settings: in vivo; method in brief: as §1
[7] = Solubility at pH 6.8; type: physicochemical; settings: buffer
[8] = Lipophilicity, log P of the compound; type: physicochemical; settings: octanol/water
[9] = AUC (infinity) in mouse at 25 mg/kg, po; type: ADME, organism-based; set-up: time infinity, dose 25 mg/kg, route oral; settings: plasma; method in brief: as §1
[10] = Cmax in mouse at 25 mg/kg, po; type: ADME, organism-based; set-up: dose 25 mg/kg, route oral; settings: in vivo; method in brief: as §1
Plasmodium berghei [11] = assay: Antimalarial activity against Plasmodium berghei ANKA infected in NMRI mice (Mus musculus) assessed as host survival time at 30 mg/kg, perorally administered as single dose (reference value: 6 to 7 days); type: functional; settings: route oral
Plasmodium berghei [12] = assay: Antimalarial activity against Plasmodium berghei ANKA infected in NMRI mice (Mus musculus) assessed as host survival time at 100 mg/kg, perorally administered as single dose (reference value: 6 to 7 days); type: functional; settings: route oral
Plasmodium berghei [13] = assay: Antimalarial activity against Plasmodium berghei ANKA infected in NMRI mice (Mus musculus) assessed as host survival time at 30 mg/kg, perorally administered once daily for 3 days (reference value: 6 to 7 days); type: functional; settings: route oral
[14] = Tmax in mouse at 25 mg/kg, po; type: ADME, organism-based; set-up: dose 25 mg/kg, route oral; settings: in vivo; method in brief: as §1
Plasmodium berghei [15] = assay: Antimalarial activity against Plasmodium berghei ANKA infected in NMRI mice (Mus musculus) assessed as host survival time at 10 mg/kg, perorally administered once daily for 3 days (reference value: 6 to 7 days); type: functional; settings: route oral
[16] = Clearance in mouse at 5 mg/kg, iv; settings: in vivo
[17] = target: Voltage-gated inwardly rectifying potassium channel KCNH2 (Homo sapiens, UniProt Q12809); assay: Binding affinity to human ERG
Plasmodium berghei [18] = assay: Antimalarial activity against Plasmodium berghei ANKA infected in NMRI mice (Mus musculus) assessed as reduction in parasitaemia at 10 mg/kg, perorally administered once daily for 3 days; type: functional; set-up: scale not given: the % may be the effect or the level left; settings: route oral
Method in brief: (§2)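 P. berghei-infected mice, 5 per group, given compound orally in 10% ethanol, 30% PEG400, 6% vitamin E TPGS, as a single dose or daily for three days. Parasitemia is measured on day three and reported as percent reduction (activity).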

Plasmodium berghei [19] = assay: Antimalarial activity against Plasmodium berghei ANKA infected in NMRI mice (Mus musculus) assessed as reduction in parasitaemia at 30 mg/kg, perorally administered once daily for 3 days; type: functional; set-up: scale not given: the % may be the effect or the level left; settings: route oral; method in brief: as §2
Plasmodium berghei [20] = assay: Antimalarial activity against Plasmodium berghei ANKA infected in NMRI mice (Mus musculus) assessed as reduction in parasitaemia at 30 mg/kg, perorally administered as single dose; type: functional; set-up: scale not given: the % may be the effect or the level left; settings: route oral; method in brief: as §2
Plasmodium berghei [21] = assay: Antimalarial activity against Plasmodium berghei ANKA infected in NMRI mice (Mus musculus) assessed as reduction in parasitaemia at 100 mg/kg, perorally administered as single dose; type: functional; set-up: scale not given: the % may be the effect or the level left; settings: route oral; method in brief: as §2

Sequence of Cytochrome P450 3A4 (P08684 whole entry): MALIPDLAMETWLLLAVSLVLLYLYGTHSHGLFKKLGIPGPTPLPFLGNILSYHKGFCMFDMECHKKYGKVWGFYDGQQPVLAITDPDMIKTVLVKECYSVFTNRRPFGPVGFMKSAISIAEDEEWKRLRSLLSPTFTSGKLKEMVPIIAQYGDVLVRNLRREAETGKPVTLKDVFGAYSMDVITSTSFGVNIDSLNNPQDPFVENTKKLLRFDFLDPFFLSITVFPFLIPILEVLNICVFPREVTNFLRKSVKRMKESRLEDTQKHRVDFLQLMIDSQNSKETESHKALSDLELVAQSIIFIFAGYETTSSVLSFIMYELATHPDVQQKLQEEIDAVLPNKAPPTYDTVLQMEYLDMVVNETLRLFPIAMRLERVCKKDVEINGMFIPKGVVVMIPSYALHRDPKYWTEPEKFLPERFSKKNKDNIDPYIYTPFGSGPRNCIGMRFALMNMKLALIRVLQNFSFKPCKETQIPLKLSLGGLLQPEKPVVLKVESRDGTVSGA
Sequence of Cytochrome P450 2C9 (P11712 whole entry): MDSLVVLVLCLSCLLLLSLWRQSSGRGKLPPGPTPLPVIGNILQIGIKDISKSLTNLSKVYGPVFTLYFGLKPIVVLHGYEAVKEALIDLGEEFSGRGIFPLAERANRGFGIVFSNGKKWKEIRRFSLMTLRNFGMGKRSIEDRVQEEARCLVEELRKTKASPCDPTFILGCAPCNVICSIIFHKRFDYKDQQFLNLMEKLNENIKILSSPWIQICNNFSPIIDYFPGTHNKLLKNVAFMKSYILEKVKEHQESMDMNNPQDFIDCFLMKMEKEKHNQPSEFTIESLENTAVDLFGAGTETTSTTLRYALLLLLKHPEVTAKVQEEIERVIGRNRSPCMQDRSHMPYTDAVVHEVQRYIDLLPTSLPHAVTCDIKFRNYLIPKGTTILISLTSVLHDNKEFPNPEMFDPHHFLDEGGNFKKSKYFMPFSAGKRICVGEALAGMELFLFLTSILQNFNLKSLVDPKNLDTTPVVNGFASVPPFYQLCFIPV
Sequence of Cytochrome P450 2D6 (P10635 whole entry): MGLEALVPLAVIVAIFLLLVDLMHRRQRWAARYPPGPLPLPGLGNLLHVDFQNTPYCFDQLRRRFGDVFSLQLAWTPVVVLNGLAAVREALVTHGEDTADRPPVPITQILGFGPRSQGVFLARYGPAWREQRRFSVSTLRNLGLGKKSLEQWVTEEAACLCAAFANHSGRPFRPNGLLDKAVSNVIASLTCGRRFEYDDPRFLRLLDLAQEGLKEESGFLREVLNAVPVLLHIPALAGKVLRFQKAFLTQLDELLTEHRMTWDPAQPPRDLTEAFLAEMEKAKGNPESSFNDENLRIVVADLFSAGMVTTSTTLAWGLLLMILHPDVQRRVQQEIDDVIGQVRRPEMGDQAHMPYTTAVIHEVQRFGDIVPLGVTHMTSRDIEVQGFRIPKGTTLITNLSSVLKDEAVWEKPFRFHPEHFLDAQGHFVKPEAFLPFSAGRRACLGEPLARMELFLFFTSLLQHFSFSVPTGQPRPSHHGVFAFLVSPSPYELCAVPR
Sequence of Voltage-gated inwardly rectifying potassium channel KCNH2 (Q12809 whole entry): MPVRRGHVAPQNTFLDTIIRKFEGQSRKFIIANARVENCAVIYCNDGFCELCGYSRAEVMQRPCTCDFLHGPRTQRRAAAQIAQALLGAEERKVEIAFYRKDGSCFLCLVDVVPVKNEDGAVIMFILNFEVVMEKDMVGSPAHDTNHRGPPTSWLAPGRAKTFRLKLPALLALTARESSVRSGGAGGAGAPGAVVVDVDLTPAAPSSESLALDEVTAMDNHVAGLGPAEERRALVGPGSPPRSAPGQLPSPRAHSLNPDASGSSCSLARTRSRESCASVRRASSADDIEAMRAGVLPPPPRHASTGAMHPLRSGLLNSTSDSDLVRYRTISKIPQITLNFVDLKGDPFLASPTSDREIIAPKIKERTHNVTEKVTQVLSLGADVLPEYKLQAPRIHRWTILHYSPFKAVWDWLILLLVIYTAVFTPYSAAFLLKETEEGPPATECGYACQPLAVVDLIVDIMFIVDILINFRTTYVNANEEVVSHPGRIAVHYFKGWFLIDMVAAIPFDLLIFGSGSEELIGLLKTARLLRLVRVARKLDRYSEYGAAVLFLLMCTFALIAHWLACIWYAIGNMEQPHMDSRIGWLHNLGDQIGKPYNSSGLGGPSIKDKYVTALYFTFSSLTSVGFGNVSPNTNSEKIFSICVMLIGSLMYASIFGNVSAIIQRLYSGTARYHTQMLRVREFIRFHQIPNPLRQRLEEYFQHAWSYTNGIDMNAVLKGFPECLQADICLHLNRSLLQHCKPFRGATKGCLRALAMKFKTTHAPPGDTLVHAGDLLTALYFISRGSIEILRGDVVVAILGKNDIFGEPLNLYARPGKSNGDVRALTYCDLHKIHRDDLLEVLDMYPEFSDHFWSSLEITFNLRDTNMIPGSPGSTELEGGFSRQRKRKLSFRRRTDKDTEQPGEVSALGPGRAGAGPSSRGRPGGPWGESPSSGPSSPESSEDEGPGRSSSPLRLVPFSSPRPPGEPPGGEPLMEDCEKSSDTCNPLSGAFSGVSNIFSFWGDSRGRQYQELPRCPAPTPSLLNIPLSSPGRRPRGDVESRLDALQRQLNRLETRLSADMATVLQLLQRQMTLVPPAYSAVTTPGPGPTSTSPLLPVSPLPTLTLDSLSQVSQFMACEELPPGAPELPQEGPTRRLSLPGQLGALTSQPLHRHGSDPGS

For `C[C@@H]1Cc2c([nH]c3ccc(F)cc23)[C@]2(N1)C(=O)Nc1ccc(Cl)cc12`, the IC50 (Cytochrome P450 2C9) was > 10000 nM, the IC50 (Cytochrome P450 3A4) was “Not Active” and the IC50 (Plasmodium falciparum [1]) was 182 nM. The IC50 (Cytochrome P450 2D6) was “Not Active”.

Molecule `O=C1Nc2ccc(Cl)cc2C12NCCCc1c2[nH]c2ccccc12` (stereo not given) has an IC50 (Plasmodium falciparum [2]) of 83 nM and an IC50 (Plasmodium falciparum [1]) of 86 nM.

For `CC1CCc2c([nH]c3ccccc23)C2(N1)C(=O)Nc1ccc(Br)cc12` (stereo not given) [SPIROAZEPINEINDOLE], the IC50 (Plasmodium falciparum [1]) was 90 nM.

With `C[C@@H]1Cc2c([nH]c3cc(Cl)c(F)cc23)[C@]2(N1)C(=O)Nc1ccc(Cl)cc12` the IC50 (Cytochrome P450 2C9) was > 10000 nM, the IC50 (Cytochrome P450 3A4) was “Not Active” and the clearance [3] was 2.58 mL/min/kg. For the same molecule, the IC50 (Plasmodium falciparum [1]) was 77 nM and the IC50 (Cytochrome P450 2D6) was “Not Active”.

For `C[C@@H]1Cc2c([nH]c3cc(Cl)ccc23)[C@]2(N1)C(=O)Nc1ccc(Cl)cc12`, the IC50 (Cytochrome P450 2C9) was > 10000 nM, the IC50 (Cytochrome P450 3A4) was “Not Active” and the IC50 (Plasmodium falciparum [1]) was 116 nM. For the same molecule, the IC50 (Cytochrome P450 2D6) was “Not Active”.

`CC1CCc2c([nH]c3ccccc23)C2(N1)C(=O)Nc1ccc(Cl)cc12` (stereo not given) showed an IC50 (Plasmodium falciparum [1]) of 84 nM.

`C[C@H]1Cc2c([nH]c3cc(F)c(F)cc23)[C@@]2(N1)C(=O)Nc1ccc(Cl)cc12` showed an IC50 (Cytochrome P450 2C9) of 7350 nM, a Vd [4] of 1.6 L/kg and a half-life [5] of 3.18 h. The half-life [6] was 2.94 h, the F (Mus musculus) was 53% and the solubility [7] was 170 µg/mL (≈ 455 µM). The logP [8] was 4, the IC50 (Cytochrome P450 3A4) was “Not Active” and the clearance [3] was 8.53 mL/min/kg. It also gave an AUC(0-inf) [9] of 71.4 µM·h, a Cmax [10] of 8.32 µM and an IC50 (Plasmodium falciparum [1]) of 0.2 nM. The Survival (Plasmodium berghei [11]) was 12 days, the Survival (Plasmodium berghei [12]) was 13 days and the Survival (Plasmodium berghei [13]) was 29.4 days. The Tmax [14] was 2 h, the Survival (Plasmodium berghei [15]) was 17.2 days and the clearance [16] was 8.53 mL/min/kg. For the same molecule, the IC50 (Cytochrome P450 2D6) was “Not Active” and the IC50 [17] was > 30000 nM.

With `C[C@@H]1Cc2c([nH]c3cc(F)c(F)cc23)[C@]2(N1)C(=O)Nc1ccc(Cl)cc12` the IC50 (Cytochrome P450 2C9) was > 10000 nM, the IC50 (Cytochrome P450 3A4) was “Not Active” and the clearance [3] was 4.14 mL/min/kg. For the same molecule, the IC50 (Plasmodium falciparum [1]) was 83 nM and the IC50 (Cytochrome P450 2D6) was “Not Active”.

With `C[C@H]1Cc2c([nH]c3cc(Cl)c(F)cc23)[C@@]2(N1)C(=O)Nc1ccc(Cl)cc12` [CIPARGAMIN] the IC50 (Cytochrome P450 2C9) was 5420 nM, the IC50 (Cytochrome P450 3A4) was “Not Active” and the IC50 (Cytochrome P450 2D6) was “Not Active”.

`CCN(CC)CCCC(C)Nc1ccnc2cc(Cl)ccc12` (stereo not given) [CHLOROQUINE] showed an Activity (Plasmodium berghei [18]) of 99.8%, an Activity (Plasmodium berghei [19]) of 99.8% and an Activity (Plasmodium berghei [20]) of 99.5%. For the same molecule, the Activity (Plasmodium berghei [21]) was 99.6%, the Survival (Plasmodium berghei [11]) was 9 days and the Survival (Plasmodium berghei [12]) was 12.5 days. It also gave a Survival (Plasmodium berghei [13]) of 14.3 days and a Survival (Plasmodium berghei [15]) of 13.6 days.

In the case of `O=C1Nc2ccc(Cl)cc2C12NCCCCc1c2[nH]c2ccccc12` (stereo not given), the IC50 (Plasmodium falciparum [2]) is reported as > 5000 nM and the IC50 (Plasmodium falciparum [1]) is reported as > 5000 nM.

In the case of `CC1(C)Cc2c([nH]c3ccccc23)C2(N1)C(=O)Nc1ccc(Cl)cc12` (stereo not given), the IC50 (Plasmodium falciparum [2]) is reported as 819 nM and the IC50 (Plasmodium falciparum [1]) is reported as 857 nM.

Work on `C[C@H]1Cc2c([nH]c3ccc(F)cc23)[C@@]2(N1)C(=O)Nc1ccc(Cl)cc12` yielded an IC50 (Cytochrome P450 2C9) of 1720 nM, a solubility [7] of 140 µg/mL (≈ 393 µM) and a logP [8] of 3.6. The IC50 (Cytochrome P450 3A4) was “Not Active”, the clearance [3] was 24 mL/min/kg and the IC50 (Plasmodium falciparum [1]) was 3 nM. The IC50 (Cytochrome P450 2D6) was “Not Active”.

With `C[C@@H]1CCc2c([nH]c3ccccc23)[C@]2(N1)C(=O)Nc1ccc(Br)cc12` the IC50 (Plasmodium falciparum [1]) was > 5000 nM.

In the case of `C[C@H]1Cc2c([nH]c3cc(Cl)ccc23)[C@@]2(N1)C(=O)Nc1ccc(Cl)cc12`, the IC50 (Cytochrome P450 2C9) is reported as 4110 nM, the solubility [7] is reported as 8 µg/mL (≈ 21.5 µM) and the logP [8] is reported as 4.8. For the same molecule, the IC50 (Cytochrome P450 3A4) was “Not Active”, the clearance [3] was 60.1 mL/min/kg and the IC50 (Plasmodium falciparum [1]) was 4 nM. For the same molecule, the IC50 (Cytochrome P450 2D6) was “Not Active” and the IC50 [17] was > 30000 nM.

`O=C1Nc2ccc(Cl)cc2C12NCCc1c2[nH]c2ccccc12` (stereo not given) gave an IC50 (Plasmodium falciparum [2]) of 104 nM and an IC50 (Plasmodium falciparum [1]) of 126 nM.

In the case of `C[C@H]1[C@H](OC(=O)CCC(=O)O)O[C@@H]2O[C@@]3(C)CC[C@H]4[C@H](C)CC[C@@H]1[C@@]24OO3` [ARTESUNATE], the Activity (Plasmodium berghei [18]) is reported as 96%, the Activity (Plasmodium berghei [19]) is reported as 99% and the Activity (Plasmodium berghei [20]) is reported as 95.6%. The Activity (Plasmodium berghei [21]) was 98%, the Survival (Plasmodium berghei [11]) was 5.8 days and the Survival (Plasmodium berghei [12]) was 7 days. It also gave a Survival (Plasmodium berghei [13]) of 12.2 days and a Survival (Plasmodium berghei [15]) of 8.1 days.

Molecule `C[C@H]1CCc2c([nH]c3ccccc23)[C@@]2(N1)C(=O)Nc1ccc(Br)cc12` has a solubility [7] of 79 µg/mL (≈ 199 µM) and a logP [8] of 3.9.
